Columns and labels:
Rattus norvegicus [1] = experiment: In vivo sterol lowering activity at dose of 0.10 % of the diet; type: functional
Method in brief: (§1)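 Normal rats were dosed in the diet. Serum sterol and triglyceride levels were measured and expressed as the mean percent of control values. Significance versus control was reported at p < 0.05, 0.01 and 0.001.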

[2] = target: T1, Sterol O-acyltransferase 1 (Rattus norvegicus) (UniProt O70536); experiment: In vitro inhibition of acyl coenzyme A:cholesterol acyltransferase; design: concentration or dose not given beside the values; details: concentration not given here
T1 sequence (whole entry): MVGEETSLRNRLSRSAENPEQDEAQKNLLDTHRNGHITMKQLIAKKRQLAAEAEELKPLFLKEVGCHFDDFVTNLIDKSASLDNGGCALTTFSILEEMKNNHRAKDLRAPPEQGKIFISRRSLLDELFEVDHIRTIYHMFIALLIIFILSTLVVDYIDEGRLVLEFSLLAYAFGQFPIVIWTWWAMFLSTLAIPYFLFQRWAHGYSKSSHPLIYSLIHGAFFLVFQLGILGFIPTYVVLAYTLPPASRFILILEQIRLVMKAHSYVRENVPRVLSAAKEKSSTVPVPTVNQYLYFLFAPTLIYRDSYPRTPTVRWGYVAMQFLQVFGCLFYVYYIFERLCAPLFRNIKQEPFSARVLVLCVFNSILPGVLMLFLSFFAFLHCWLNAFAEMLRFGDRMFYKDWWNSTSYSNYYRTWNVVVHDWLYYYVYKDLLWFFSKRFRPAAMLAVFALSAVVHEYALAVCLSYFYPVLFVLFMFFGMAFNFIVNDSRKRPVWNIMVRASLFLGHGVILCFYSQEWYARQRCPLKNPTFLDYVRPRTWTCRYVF
Method in brief: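 Enzyme fatty acyl-CoA:cholesterol acyltransferase (ACAT), assayed in vitro at a single drug concentration of 5.2 μg/mL. The value is the mean percent inhibition of enzyme activity.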

Rattus norvegicus [3] = experiment: In vivo triglyceride lowering activity when dosed as 0.01 % of the diet; type: functional; method in brief: as §1
Rattus norvegicus [4] = experiment: In vivo sterol lowering activity when dosed as 0.01 % of the diet; type: functional; method in brief: as §1
Rattus norvegicus [5] = experiment: In vivo sterol lowering activity when dosed as 0.03 % of the diet; type: functional; method in brief: as §1
Rattus norvegicus [6] = experiment: In vivo triglyceride lowering activity dosed at 0.10 % of the diet.; type: functional; method in brief: as §1
Rattus norvegicus [7] = experiment: In vivo triglyceride lowering activity when dosed at 0.03 % of the diet; type: functional; method in brief: as §1

Structure (SMILES) | serum sterol level, percent of control (Rattus norvegicus [1]) [%] | inhibition [2] [%] | serum triglyceride level, percent of control (Rattus norvegicus [3]) [%] | serum sterol level, % of control (Rattus norvegicus [4]) [%] | serum sterol level, percent of control (Rattus norvegicus [5]) [%] | serum triglyceride, percent of control (Rattus norvegicus [6]) [%] | serum triglyceride level, percent of control (Rattus norvegicus [7]) [%]
CCCCCCCCCCCCCCCCNc1ccc(C(=O)N2CCCC2)cc1 | 101 | 59 | 75 | 113 | 98 | 95 | –
CCCCCCCCCCCCCCCCNc1ccc(C(N)=O)cc1 | <86 | – | – | 100 | 102 | 114 | –
CCCCCCCCCCCCCCCCNc1ccc(C(=O)NS(=O)(=O)c2ccc(C)cc2)cc1 | <61 | – | <86 | 89 | <56 | <40 | <35
CCCCCCCCCCCCCCCCNc1ccc(C(=O)OCC(COC)OC)cc1 (stereo not given) | 82 | < 24 | – | – | 83 | 70 | 62
CCCCCCCCCCCCCCCCCCN(C)c1ccc(C(=O)O)cc1 | 91 | – | 86 | 101 | 92 | <75 | <61
CCCCCCCCCCCCCCCCNc1ccc(C(=O)[N-]S(=O)(=O)c2ccc(C)cc2)cc1.[Na+] | <48 | – | <52 | <64 | <52 | <32 | <37
CCCCCCCCCCCCCCN(C(C)=O)c1ccc(C(=O)O)cc1 | 91 | – | 98 | 95 | <80 | 96 | 80
CCCCCCCCCCCCCCCCNc1ccc(C(=O)OCCN(C)C)cc1.Cl | 92 | – | 77 | 99 | <92 | <59 | 73
Br.CCCCCCCCCCCCCCCCNc1ccc(COC(C)=O)cc1 | <85 | – | 79 | 93 | 92 | 114 | 135
CCCCCCCCCCCCCCCCN(C)c1ccc(C(=O)OCC)cc1 | <74 | – | <64 | <70 | 84 | 78 | <73
CCCCCCCCCCCCCCCCN(C(C)=O)c1ccc(C(=O)O)cc1 | 103 | – | 109 | 105 | 105 | 121 | 107
CCCCCCCCCCCCCCCCN(CC(=O)O)c1ccc(C(=O)O)cc1 | 93 | – | 105 | 105 | 109 | 99 | 100
CCCCCCCCCCCCCCCCN(CC)c1ccc(C(=O)O)cc1 | <86 | – | <78 | <74 | <60 | 98 | <63
CCCCCCCCCCCCCCCCN(C(C)=O)c1ccc(COC(C)=O)cc1 | 95 | – | <70 | 97 | 93 | 80 | <71
CCCCCCCCCCCCCCCCNc1ccc(C(=O)CCC(=O)OC)cc1 | <84 | 7 | – | – | <81 | 86 | 93
CCCCCCCCCCCCCCCCNc1ccc(C(=O)O)c(Cl)c1 | 95 | – | 113 | 100 | 95 | 101 | 109
CCCCCCCCCCCCCCCCNc1ccc(C(=O)OC)cn1 | 114 | – | – | – | 108 | – | –
CCCCCCCCCCCCCCCCNc1ccc(CC(=O)O)cc1 | 87 | – | 76 | 93 | 87 | <63 | 81
CCCCCCCCCCCCCCCCN(CC)c1ccc(C(=O)[O-])cc1.[Na+] | 116 | – | – | 114 | 116 | – | –
C=CCOC(=O)c1ccc(NCCCCCCCCCCCCCCCC)cc1 | <81 | < 40 | – | 94 | 103 | <70 | <60
CCCCCCCCCCCCCCCCNc1ccc(C(=O)O)c(O)c1 | 108 | 49 | – | – | – | <57 | –
CCCCCCCCCCCCCCCCN(C(=O)C(F)(F)F)c1ccc(C(=O)N2CCCCC2)cc1 | 92 | < 68 | – | – | – | <68 | –
CCCCCCCCCCCCCCCCN(C)c1ccc(C(=O)OCC(O)CO)cc1 (stereo not given) | 99 | 0 | – | – | – | 93 | –
CCCCCCCCCCCCCCCCN(C(=O)C(F)(F)F)c1ccc(C(=O)NNC(C)=O)cc1 | <81 | < 50 | – | – | – | <61 | –
CCCCCCCCCCCCCCCCNc1ccc(C(=O)NC(C)C(=O)O)cc1 (stereo not given) | 102 | 45 | – | – | – | 132 | –
CCCCCCCCCCCCCCCCNc1ccc(C(=O)CC(=O)OC)cc1 | <84 | < 43 | – | – | – | <47 | –
CCCCCCCCCCCCCCCCNc1ccc(C(C#N)O[Si](C)(C)C)cc1 (stereo not given) | 82 | 0 | – | – | – | <36 | –

From ChEMBL document CHEMBL1122366, “Potential antiatherosclerotic agents. 3. Substituted benzoic and non benzoic acid analogues of cetaben” (1983)
